In ChEMBL document CHEMBL4715745, “Synthesis and biological evaluation of novel FK228 analogues as potential isoform selective HDAC inhibitors” (Eur J Med Chem, 2016):

How the values were obtained:
SNB-78 = experiment: Growth inhibition of human SNB-78 cells measured after 48 hrs by sulforhodamine B assay; assay type: functional
Method in brief: (§1)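 Panel of 39 human cancer cell lines tested at the Japanese Foundation for Cancer Research. Five concentrations per compound, spanning 10⁻¹¹–10⁻⁷ M, 10⁻¹⁰–10⁻⁶ M or 10⁻⁸–10⁻⁴ M, were used to build dose-response curves. GI₅₀ is the concentration giving 50% growth inhibition relative to control.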

MKN-74 = experiment: Growth inhibition of human MKN-74 cells measured after 48 hrs by sulforhodamine B assay; assay type: functional; method in brief: as §1
OVCAR-8 = experiment: Growth inhibition of human OVCAR-8 cells measured after 48 hrs by sulforhodamine B assay; assay type: functional; method in brief: as §1
St-4 = experiment: Growth inhibition of human St-4 cells measured after 48 hrs by sulforhodamine B assay; assay type: functional; method in brief: as §1
HCC 2998 = experiment: Growth inhibition of human HCC 2998 cells measured after 48 hrs by sulforhodamine B assay; assay type: functional; method in brief: as §1
DMS-114 = experiment: Growth inhibition of human DMS-114 cells measured after 48 hrs by sulforhodamine B assay; assay type: functional; method in brief: as §1
U-251 = experiment: Growth inhibition of human U-251 cells measured after 48 hrs by sulforhodamine B assay; assay type: functional; method in brief: as §1
MKN-7 = experiment: Growth inhibition of human MKN-7 cells measured after 48 hrs by sulforhodamine B assay; assay type: functional; method in brief: as §1
DU-145 = experiment: Growth inhibition of human DU-145 cells measured after 48 hrs by sulforhodamine B assay; assay type: functional; method in brief: as §1
HCT-15 = experiment: Growth inhibition of human HCT-15 cells measured after 48 hrs by sulforhodamine B assay; assay type: functional; method in brief: as §1
[1] = Selectivity index, ratio of IC50 for mouse HDAC6 expressed in 293T cells to IC50 for human HDAC1 expressed in 293T cells using Ac-KGLGK(Ac)-MCA as substrate incubated for 30 mins in presence of 0.1 mM DTT by fluorescence plate reader assay; settings: 0.5 h
Method in brief: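 Ratio of HDAC6 IC₅₀ to HDAC1 IC₅₀, taken as selectivity for class I HDAC1 over class II HDAC6. Both enzyme assays were run in the presence of 0.1 mM DTT.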

NCI-H460 = experiment: Growth inhibition of human NCI-H460 cells measured after 48 hrs by sulforhodamine B assay; assay type: functional; method in brief: as §1
NCI-H23 = experiment: Growth inhibition of human NCI-H23 cells measured after 48 hrs by sulforhodamine B assay; assay type: functional; method in brief: as §1
KM12 = experiment: Growth inhibition of human KM12 cells measured after 48 hrs by sulforhodamine B assay; assay type: functional; method in brief: as §1
ACHN = experiment: Growth inhibition of human ACHN cells measured after 48 hrs by sulforhodamine B assay; assay type: functional; method in brief: as §1
MKN-1 = experiment: Growth inhibition of human MKN-1 cells measured after 48 hrs by sulforhodamine B assay; assay type: functional; method in brief: as §1
[2] = biological target: T1, Protein deacetylase HDAC6 (Mus musculus, UniProt Q9Z2V5); experiment: Inhibition of mouse HDAC6 expressed in 293T cells using Ac-KGLGK(Ac)-MCA as substrate incubated for 30 mins in presence of 0.1 mM DTT by fluorescence plate reader assay; design: species or system HEK293T
T1 sequence (Q9Z2V5 whole entry): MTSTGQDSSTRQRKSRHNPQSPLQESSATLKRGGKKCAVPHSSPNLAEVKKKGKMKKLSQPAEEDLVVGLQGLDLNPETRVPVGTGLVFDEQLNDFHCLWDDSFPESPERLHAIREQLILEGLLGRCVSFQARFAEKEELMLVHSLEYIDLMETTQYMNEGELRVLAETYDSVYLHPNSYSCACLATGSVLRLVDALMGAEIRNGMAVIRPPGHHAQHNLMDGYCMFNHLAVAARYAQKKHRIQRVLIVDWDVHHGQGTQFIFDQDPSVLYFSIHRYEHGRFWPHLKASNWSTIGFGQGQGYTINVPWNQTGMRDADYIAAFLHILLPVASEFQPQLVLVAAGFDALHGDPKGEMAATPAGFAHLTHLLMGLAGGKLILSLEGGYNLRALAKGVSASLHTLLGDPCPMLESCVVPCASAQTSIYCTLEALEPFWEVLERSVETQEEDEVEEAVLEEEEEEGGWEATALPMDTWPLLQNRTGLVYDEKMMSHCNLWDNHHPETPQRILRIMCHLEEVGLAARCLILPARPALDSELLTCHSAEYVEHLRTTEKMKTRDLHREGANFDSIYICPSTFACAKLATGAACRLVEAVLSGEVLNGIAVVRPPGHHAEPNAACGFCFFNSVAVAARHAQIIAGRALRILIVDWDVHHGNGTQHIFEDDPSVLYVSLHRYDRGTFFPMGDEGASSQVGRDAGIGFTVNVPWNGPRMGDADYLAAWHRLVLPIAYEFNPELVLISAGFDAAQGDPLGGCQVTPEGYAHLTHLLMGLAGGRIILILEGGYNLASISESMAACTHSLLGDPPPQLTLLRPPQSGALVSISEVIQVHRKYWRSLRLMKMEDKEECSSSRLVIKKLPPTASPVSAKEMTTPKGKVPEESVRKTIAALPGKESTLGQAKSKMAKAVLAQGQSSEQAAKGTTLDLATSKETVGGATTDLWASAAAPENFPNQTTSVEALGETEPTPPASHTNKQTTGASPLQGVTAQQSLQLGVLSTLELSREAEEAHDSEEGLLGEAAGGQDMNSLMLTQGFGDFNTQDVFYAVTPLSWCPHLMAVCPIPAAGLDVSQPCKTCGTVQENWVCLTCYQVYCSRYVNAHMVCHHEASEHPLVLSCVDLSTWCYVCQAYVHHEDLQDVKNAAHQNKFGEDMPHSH
Method in brief: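 HDAC enzyme assay run in the presence of 0.1 mM dithiothreitol (DTT); IC₅₀ determined.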

Histone deacetylase 1 = Histone deacetylase 1 (Homo sapiens, UniProt Q13547); experiment: Inhibition of human HDAC1 expressed in 293T cells using Ac-KGLGK(Ac)-MCA as substrate incubated for 30 mins in presence of 0.1 mM DTT by fluorescence plate reader assay; design: species or system HEK293T
Sequence of Histone deacetylase 1 (Q13547 whole entry): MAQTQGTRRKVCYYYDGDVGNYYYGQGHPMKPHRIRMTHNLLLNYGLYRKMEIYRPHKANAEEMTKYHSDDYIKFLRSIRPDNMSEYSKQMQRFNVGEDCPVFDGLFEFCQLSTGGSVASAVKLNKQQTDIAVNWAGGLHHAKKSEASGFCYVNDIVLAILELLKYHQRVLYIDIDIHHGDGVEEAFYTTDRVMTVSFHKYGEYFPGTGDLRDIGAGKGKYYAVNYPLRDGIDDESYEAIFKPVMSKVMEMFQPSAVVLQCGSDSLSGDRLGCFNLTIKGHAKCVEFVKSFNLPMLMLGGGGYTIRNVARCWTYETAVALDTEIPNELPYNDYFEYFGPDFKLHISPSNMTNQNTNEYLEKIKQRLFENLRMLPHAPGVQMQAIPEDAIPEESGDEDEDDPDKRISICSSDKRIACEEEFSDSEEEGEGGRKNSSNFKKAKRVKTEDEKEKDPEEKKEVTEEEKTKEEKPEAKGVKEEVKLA

A549 = experiment: Growth inhibition of human A549 cells measured after 48 hrs by sulforhodamine B assay; assay type: functional; method in brief: as §1
HT-29 = experiment: Growth inhibition of human HT-29 cells measured after 48 hrs by sulforhodamine B assay; assay type: functional; method in brief: as §1
[3] = Growth inhibition of human HBC4 cells measured after 48 hrs by sulforhodamine B assay; assay type: functional; method in brief: as §1
SF-295 = experiment: Growth inhibition of human SF-295 cells measured after 48 hrs by sulforhodamine B assay; assay type: functional; method in brief: as §1
PC-3 = experiment: Growth inhibition of human PC-3 cells measured after 48 hrs by sulforhodamine B assay; assay type: functional; method in brief: as §1
SF-268 = experiment: Growth inhibition of human SF-268 cells measured after 48 hrs by sulforhodamine B assay; assay type: functional; method in brief: as §1
OVCAR-5 = experiment: Growth inhibition of human OVCAR-5 cells measured after 48 hrs by sulforhodamine B assay; assay type: functional; method in brief: as §1
NCI-H522 = experiment: Growth inhibition of human NCI-H522 cells measured after 48 hrs by sulforhodamine B assay; assay type: functional; method in brief: as §1
LOX IMVI = experiment: Growth inhibition of human LOX IMVI cells measured after 48 hrs by sulforhodamine B assay; assay type: functional; method in brief: as §1
OVCAR-4 = experiment: Growth inhibition of human OVCAR-4 cells measured after 48 hrs by sulforhodamine B assay; assay type: functional; method in brief: as §1
DMS-273 = experiment: Growth inhibition of human DMS-273 cells measured after 48 hrs by sulforhodamine B assay; assay type: functional; method in brief: as §1
NCI-H226 = experiment: Growth inhibition of human NCI-H226 cells measured after 48 hrs by sulforhodamine B assay; assay type: functional; method in brief: as §1
SK-OV-3 = experiment: Growth inhibition of human SK-OV-3 cells measured after 48 hrs by sulforhodamine B assay; assay type: functional; method in brief: as §1
SNB-75 = experiment: Growth inhibition of human SNB-75 cells measured after 48 hrs by sulforhodamine B assay; assay type: functional; method in brief: as §1
MKN-28 = experiment: Growth inhibition of human MKN-28 cells measured after 48 hrs by sulforhodamine B assay; assay type: functional; method in brief: as §1
MCF7 = experiment: Growth inhibition of human MCF7 cells measured after 48 hrs by sulforhodamine B assay; assay type: functional; method in brief: as §1
[4] = Growth inhibition of human BSY1 cells measured after 48 hrs by sulforhodamine B assay; assay type: functional; settings: BSY-1; method in brief: as §1
MDA-MB-231 = experiment: Growth inhibition of human MDA-MB-231 cells measured after 48 hrs by sulforhodamine B assay; assay type: functional; method in brief: as §1
SF-539 = experiment: Growth inhibition of human SF-539 cells measured after 48 hrs by sulforhodamine B assay; assay type: functional; method in brief: as §1
MKN-45 = experiment: Growth inhibition of human MKN-45 cells measured after 48 hrs by sulforhodamine B assay; assay type: functional; method in brief: as §1
RXF 631 = experiment: Growth inhibition of human RXF 631 cells measured after 48 hrs by sulforhodamine B assay; assay type: functional; method in brief: as §1
HCT-116 = experiment: Growth inhibition of human HCT-116 cells measured after 48 hrs by sulforhodamine B assay; assay type: functional; method in brief: as §1
OVCAR-3 = experiment: Growth inhibition of human OVCAR-3 cells measured after 48 hrs by sulforhodamine B assay; assay type: functional; method in brief: as §1
[5] = Growth inhibition of human HBC5 cells measured after 48 hrs by sulforhodamine B assay; assay type: functional; method in brief: as §1

CC(C)C[C@@H]1NC(=O)[C@H]2CSSCC/C=C/[C@H](CC(=O)N[C@H](C(C)C)C(=O)N2)OC(=O)CNC1=O
GI50 (SNB-78): 1.8 µM | GI50 (MKN-74): 1.5 µM | GI50 (OVCAR-8): 1.5 µM | GI50 (St-4): 2.1 µM | GI50 (HCC 2998): 1.3 µM | GI50 (DMS-114): 0.68 µM | GI50 (U-251): 0.33 µM | GI50 (MKN-7): 1.8 µM | GI50 (DU-145): 0.83 µM | GI50 (HCT-15): 17 µM | Ratio IC50 [1]: 198 | GI50 (NCI-H460): 1.1 µM | GI50 (NCI-H23): 1.2 µM | GI50 (KM12): 1.1 µM | GI50 (ACHN): 9.4 µM | GI50 (MKN-1): 1.1 µM | IC50 [2]: 2.26 µM | IC50 (Histone deacetylase 1): 0.0114 µM | GI50 (A549): 0.72 µM | GI50 (HT-29): 0.69 µM | GI50 [3]: 1.4 µM | GI50 (SF-295): 1.5 µM | GI50 (PC-3): 1.4 µM | GI50 (SF-268): 0.82 µM | GI50 (OVCAR-5): 1.2 µM | GI50 (NCI-H522): 0.2 µM | GI50 (LOX IMVI): 0.18 µM | GI50 (OVCAR-4): 1.6 µM | GI50 (DMS-273): 1.4 µM | GI50 (NCI-H226): 1.6 µM | GI50 (SK-OV-3): 1.5 µM | GI50 (SNB-75): 1 µM | GI50 (MKN-28): 1.8 µM | GI50 (MCF7): 1.6 µM | GI50 [4]: 1.5 µM | GI50 (MDA-MB-231): 1.2 µM | GI50 (SF-539): 1.5 µM | GI50 (MKN-45): 2.2 µM | GI50 (RXF 631): 3.2 µM | GI50 (HCT-116): 0.34 µM | GI50 (OVCAR-3): 1.5 µM | GI50 [5]: 1.7 µM
